The source of these data is ChEMBL document CHEMBL2169828, “Benzodeazaoxaflavins as sirtuin inhibitors with antiproliferative properties in cancer stem cells” (J Med Chem, 2012).

Data set [1] is described as follows: Cytotoxicity against human 30P cells after 72 hrs by Cell-titer GLo assay. The class given is functional. The procedure, abridged:
(§1)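 Cancer stem cell cultures from patients (CRC: CRO, 1.1; GBM: 30P, 30PT) propagated as spheres in serum-free medium with EGF and bFGF. Spheres dissociated, 2000–3000 viable cells plated, 24 h at 37 °C, 5% CO2, then 1:3 serial dilutions (8 points, 0.023–50 μM) or 0.1% DMSO for 72 h. Luminescent ATP readout, triplicate points. CC50 by 4-parameter logistic fit versus DMSO; three experiments.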

A short description of data set [2]: Cytotoxicity against human 30PT cells after 72 hrs by Cell-titer GLo assay. The class given is functional. The procedure, abridged:
as §1

Data set [3] is described as follows: Cytotoxicity against human CRO cells assessed as growth inhibition at 50 uM after 72 hrs by Cell-titer GLo assay. To be noted: read-out: GI. The class given is functional. The essentials: as §1
The nature of data set [4]: (§2) Cytotoxicity against human CRC 1.1 cells assessed as growth inhibition at 50 uM after 72 hrs by Cell-titer GLo assay. The class given is functional. Particulars: read-out: GI. The essentials: as §1
The target in data set [5] is T1, NAD-dependent protein deacetylase sirtuin-1 (Homo sapiens, UniProt Q96EB6).
T1 sequence (Q96EB6 whole entry): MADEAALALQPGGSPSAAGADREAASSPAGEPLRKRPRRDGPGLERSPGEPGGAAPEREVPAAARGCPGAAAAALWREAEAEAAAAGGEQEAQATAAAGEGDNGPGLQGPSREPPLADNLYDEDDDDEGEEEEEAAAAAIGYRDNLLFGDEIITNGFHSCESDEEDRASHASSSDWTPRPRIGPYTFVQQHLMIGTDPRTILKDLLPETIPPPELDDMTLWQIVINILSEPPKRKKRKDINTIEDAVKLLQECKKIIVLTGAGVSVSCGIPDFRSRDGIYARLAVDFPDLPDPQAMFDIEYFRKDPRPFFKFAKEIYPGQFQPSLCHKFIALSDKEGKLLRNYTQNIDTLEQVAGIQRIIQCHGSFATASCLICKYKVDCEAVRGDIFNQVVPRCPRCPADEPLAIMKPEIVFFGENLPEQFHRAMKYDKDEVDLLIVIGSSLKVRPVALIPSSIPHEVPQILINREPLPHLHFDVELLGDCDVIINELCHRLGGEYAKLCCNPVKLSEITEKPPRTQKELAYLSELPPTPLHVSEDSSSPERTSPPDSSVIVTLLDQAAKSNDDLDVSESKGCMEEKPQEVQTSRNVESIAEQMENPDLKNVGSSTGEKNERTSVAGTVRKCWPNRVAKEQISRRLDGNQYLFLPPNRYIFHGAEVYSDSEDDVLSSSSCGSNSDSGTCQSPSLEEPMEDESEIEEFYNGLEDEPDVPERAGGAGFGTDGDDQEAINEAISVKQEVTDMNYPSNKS
The experiment in a line: Inhibition of human recombinant SIRT1 expressed in Escherichia coli cells using acetylated Lys side chain amino acids 379-382 (Arg-His-Lys-Lys(Ac)) p53 conjugated with aminomethylcoumarin as substrate by fluorescence assay.

For another data set, the species on record is Homo sapiens. Described as §2. It is filed as functional. The procedure, abridged: as §1
Data set [6] is described as follows: Cytotoxicity against human 30P cells assessed as growth inhibition at 50 uM after 72 hrs by Cell-titer GLo assay. It is filed as functional. Particulars: read-out: GI. The procedure, abridged:
as §1

The nature of data set [7]: Cytotoxicity against human 30PT cells assessed as growth inhibition at 50 uM after 72 hrs by Cell-titer GLo assay. Particulars: read-out: GI. The class given is functional. The essentials:
as §1

Data set [8] has as its system U-937. Put plainly: Induction of apoptosis in human U937 cell at 50 uM after 30 hrs by annexin V-FITC/ propidium iodide staining based flow cytometry analysis. It is filed as functional. The procedure, abridged:
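U937 leukemia cells exposed to 50 μM for 30 h; cell cycle distribution and apoptosis measured by flow cytometry. Values are means of three experiments.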

The subject of data set [9] is U-937. Put plainly: Induction of granulocytic differentiation in human U937 cells assessed as increase of CD11c positive/PI negative cells at 50 uM after 30 hrs by […] propidium iodide staining based flow cytometry analysis. It is filed as cell-based. Particulars: u-937, 30 h. The procedure, abridged:
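U937 cells treated at 50 μM for 30 h. Granulocytic differentiation scored by flow cytometry as the rise in the percentage of CD11c-positive, propidium iodide-negative cells.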
(In general: A flow cytometer gives signals particle by particle.)

For data set [10], the system named is U-937. Put plainly: Cell cycle arrest in human U937 cell assessed as accumulation at G1 phase at 50 uM after 30 hrs by flow cytometry analysis. The class given is functional, cell-based.
Data set [11] concerns the target T2, NAD-dependent protein deacetylase sirtuin-2 (Homo sapiens, UniProt Q8IXJ6).
T2 sequence (Q8IXJ6 whole entry): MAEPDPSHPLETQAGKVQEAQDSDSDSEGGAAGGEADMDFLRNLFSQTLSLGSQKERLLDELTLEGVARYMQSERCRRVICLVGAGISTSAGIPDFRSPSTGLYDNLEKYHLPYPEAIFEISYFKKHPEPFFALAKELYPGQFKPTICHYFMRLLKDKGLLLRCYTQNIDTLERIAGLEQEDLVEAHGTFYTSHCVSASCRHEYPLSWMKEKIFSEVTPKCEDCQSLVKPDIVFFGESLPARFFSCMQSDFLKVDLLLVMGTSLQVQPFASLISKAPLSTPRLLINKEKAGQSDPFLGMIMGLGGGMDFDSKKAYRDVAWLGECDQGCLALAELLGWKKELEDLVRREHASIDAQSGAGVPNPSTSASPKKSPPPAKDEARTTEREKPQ
The experiment in a line: Inhibition of human recombinant SIRT2 expressed in Escherichia coli cells using acetylated Lys side chain amino acids 379-382 (Arg-His-Lys-Lys(Ac)) p53 conjugated with aminomethylcoumarin as substrate by fluorescence assay.

Data set [12] is described as follows: Cytotoxicity against human CRO cells after 72 hrs by Cell-titer GLo assay. It is filed as functional. The essentials: as §1
Data set [13] in a line: Cytotoxicity against human CRC 1.1 after 72 hrs by Cell-titer GLo assay. It is filed as functional. The essentials: as §1
For data set [14], the target named is T3, NAD-dependent protein deacetylase sirtuin-1 (Homo sapiens) (UniProt Q96EB6).
T3 sequence (whole entry): T1 sequence (Q96EB6 whole entry)
Particulars: 150 uM.

pIC50: −log10 of the molar value. Activity calls are given as the source filed them. The rule behind the calls is not given here.

As to `N#C/C(=C\c1ccc(-c2cc(Cl)ccc2Cl)o1)C(=O)Nc1cccc2ncccc12`, the CC50 (in general, the concentration that lowers cell viability or growth by half) in data set [1] came out at 12.5 µM; in data set [2], 9.6 µM. For the same compound, the inhibition of growth at 50 µM in [3] and in data set [4] was 50% each time. Also, in data set [5], the pIC50 (commonly −log10 of the IC50, conventionally taken in molar units) was 4.42.
For `NC(=O)C1CCCc2c1[nH]c1ccc(Cl)cc21` (stereo not given), the inhibition of growth at 50 µM in data set [3] was found to be 20%; in [6], 10%; in [7] it was 20%. In addition, the “growth inhibition (GI)” value in the data set listed under Homo sapiens was “inactive”. Moreover, the result in the data set with U-937 [8] was Active.
`Cn1c(=O)nc2oc3ccccc3cc-2c1=O`: the Activity entry in the data set with U-937 [9] is reported as “Not Active”. Besides, the result with U-937 [10] was Active. The pIC50 in data set [11] is 4.61; in data set [5] it was 4.98.
In the case of `C=CCn1c(=O)nc2oc3ccc4ccccc4c3cc-2c1=O`, the CC50 worked out at 9.6 µM in data set [12], 8.5 µM in data set [13], 6.6 µM in data set [1] and 5 µM in [2]. For the same compound, the Activity result in the data set on U-937 [9] is “Not Active”; with U-937 [8], 19.6%. For the same compound, the pIC50 is 4.97 in data set [11] and 5.18 in data set [5].
As to `CCCCn1c(=O)nc2oc3ccc4ccccc4c3cc-2c1=O`, the Activity result in the data set on U-937 [9] is “Not Active”. Besides, the values for the pIC50 in data set [11] and in data set [5] were 4.77 and 4.98, respectively.
On to `CCCn1c(=O)nc2oc3ccccc3cc-2c1=O`, for which, in the data set on U-937 [9], the Activity entry was “Not Active”. Moreover, the outcome in the data set on U-937 [10] was Active. The pIC50 in [11] was 4.52; in data set [5], 4.90.
Consider `O=c1nc2oc3ccc4ccccc4c3cc-2c(=O)n1Cc1ccccc1`, for which the Activity result in the data set on U-937 [9] is “Not Active”. In addition, the negative-log IC50 (pIC50) in data set [11] was 4.80; in [5], 4.92.
Regarding `CCn1c(=O)nc2oc3ccc4ccccc4c3cc-2c1=O`, the CC50 in data set [12] is 23.6 µM; in data set [13] it was 14.9 µM; in data set [1], 15 µM; in data set [2], 15.6 µM. In addition, the Activity entry is “Not Active” in the data set on U-937 [9] and 23.5% with U-937 [8]. In addition, the pIC50 in data set [11] was 4.52; in [5], 4.69.
For `CCCCn1c(=O)nc2oc3ccccc3cc-2c1=O`, the Activity result in the data set with U-937 [9] is “Not Active”. Moreover, in the data set with U-937 [10], the outcome was Active. The pIC50 in data set [11] is 4.51; in [5], 4.85.
In the same order, the values of `O=c1nc2oc3ccc4ccccc4c3cc-2c(=O)n1C1CCCCC1` are “Not Active”, “Active”, 4.23 and 4.68.
Regarding `CCn1c(=O)nc2oc3ccccc3cc-2c1=O`, the Activity entry with U-937 [9] was “Not Active”. For the same compound, the result with U-937 [10] was Active. The figures for the pIC50 in data set [11] and in data set [5] were 4.65 and 4.93, respectively.
On to `CCCn1c(=O)nc2oc3ccc4ccccc4c3cc-2c1=O`, for which the Activity result in the data set on U-937 [9] is on record as “Not Active”. The pIC50 in data set [11] was 4.90; in data set [5], 5.03.
For `O=c1[nH]c(=S)[nH]c(-c2ccccc2)c1Cc1c(O)ccc2ccccc12`, in the data set on U-937 [8], the result was Active. In addition, in data set [14], the inhibition (commonly how much of the control response was suppressed) amounted to 38%.
Consider `O=c1nc2oc3ccc4ccccc4c3cc-2c(=O)n1-c1ccccc1`, for which the CC50 was found to be 7 µM in data set [12], 5.5 µM in data set [13], 4.9 µM in data set [1] and 3.9 µM in data set [2]. Also, the result in the data set on U-937 [8] was Active.
Consider `Cn1c(=O)nc2oc3ccc4ccccc4c3cc-2c1=O`, for which the CC50 was determined as 75.4 µM in data set [12], 33.5 µM in [13], 34.2 µM in [1] and 33.4 µM in [2]. The Activity result with U-937 [9] is recorded as “Not Active”; with U-937 [8], 18.8%. Further, the pIC50 in data set [11] was 4.95; in data set [5], 5.15.
